From ChEMBL document CHEMBL2346629, “Discovery and characterization of novel allosteric FAK inhibitors” (Eur J Med Chem, 2013)

Key:
[1] = target: Dual specificity protein kinase CLK1 (Homo sapiens) (UniProt P49759); assay: Inhibition of CLK1 CD (unknown origin) using [gamma-33P]ATP assessed as residual activity at 3 uM
How it was run: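 Reaction Biology HotSpot radiometric profiling panel of 288 kinases (261 wild-type, 27 mutant). Kinase activity was read out by incorporation of [γ-33P]ATP.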

[2] = target: Angiopoietin-1 receptor (Homo sapiens) (UniProt Q02763); assay: Inhibition of TIE2 (unknown origin) using [gamma-33P]ATP assessed as residual activity at 3 uM
Angiopoietin-1 receptor (Homo sapiens), sequence (Q02763 whole entry): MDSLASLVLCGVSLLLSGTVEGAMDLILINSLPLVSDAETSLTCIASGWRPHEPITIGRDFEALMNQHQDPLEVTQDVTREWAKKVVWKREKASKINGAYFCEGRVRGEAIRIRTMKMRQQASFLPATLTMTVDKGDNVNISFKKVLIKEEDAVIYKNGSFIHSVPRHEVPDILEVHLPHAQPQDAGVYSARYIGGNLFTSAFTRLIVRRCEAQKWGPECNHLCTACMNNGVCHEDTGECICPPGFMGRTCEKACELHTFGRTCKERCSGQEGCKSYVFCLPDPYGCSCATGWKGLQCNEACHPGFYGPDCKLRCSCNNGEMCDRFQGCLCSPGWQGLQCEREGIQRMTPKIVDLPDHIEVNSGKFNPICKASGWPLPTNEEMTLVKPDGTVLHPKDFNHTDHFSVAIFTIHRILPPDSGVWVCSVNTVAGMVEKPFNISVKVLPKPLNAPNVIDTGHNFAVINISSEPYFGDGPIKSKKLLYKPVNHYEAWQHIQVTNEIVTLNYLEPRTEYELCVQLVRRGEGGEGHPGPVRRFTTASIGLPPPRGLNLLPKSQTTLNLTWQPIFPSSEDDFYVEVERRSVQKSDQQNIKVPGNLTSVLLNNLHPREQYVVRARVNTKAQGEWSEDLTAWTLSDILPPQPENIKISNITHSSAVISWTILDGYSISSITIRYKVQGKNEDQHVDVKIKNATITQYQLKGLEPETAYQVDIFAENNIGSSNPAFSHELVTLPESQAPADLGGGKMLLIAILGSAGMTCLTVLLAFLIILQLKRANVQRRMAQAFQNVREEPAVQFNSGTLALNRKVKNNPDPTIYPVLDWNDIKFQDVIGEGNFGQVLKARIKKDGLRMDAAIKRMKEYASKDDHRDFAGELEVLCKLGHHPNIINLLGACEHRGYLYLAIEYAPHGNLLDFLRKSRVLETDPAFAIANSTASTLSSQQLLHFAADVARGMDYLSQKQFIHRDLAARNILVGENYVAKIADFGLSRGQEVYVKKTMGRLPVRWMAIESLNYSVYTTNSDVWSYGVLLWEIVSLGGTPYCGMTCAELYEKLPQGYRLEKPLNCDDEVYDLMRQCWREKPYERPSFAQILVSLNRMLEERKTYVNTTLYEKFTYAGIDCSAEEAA

[3] = target: NUAK family SNF1-like kinase 1 (Homo sapiens) (UniProt O60285); assay: Inhibition of ARK5 (unknown origin) using [gamma-33P]ATP assessed as residual activity at 3 uM
NUAK family SNF1-like kinase 1 (Homo sapiens), sequence (O60285 whole entry): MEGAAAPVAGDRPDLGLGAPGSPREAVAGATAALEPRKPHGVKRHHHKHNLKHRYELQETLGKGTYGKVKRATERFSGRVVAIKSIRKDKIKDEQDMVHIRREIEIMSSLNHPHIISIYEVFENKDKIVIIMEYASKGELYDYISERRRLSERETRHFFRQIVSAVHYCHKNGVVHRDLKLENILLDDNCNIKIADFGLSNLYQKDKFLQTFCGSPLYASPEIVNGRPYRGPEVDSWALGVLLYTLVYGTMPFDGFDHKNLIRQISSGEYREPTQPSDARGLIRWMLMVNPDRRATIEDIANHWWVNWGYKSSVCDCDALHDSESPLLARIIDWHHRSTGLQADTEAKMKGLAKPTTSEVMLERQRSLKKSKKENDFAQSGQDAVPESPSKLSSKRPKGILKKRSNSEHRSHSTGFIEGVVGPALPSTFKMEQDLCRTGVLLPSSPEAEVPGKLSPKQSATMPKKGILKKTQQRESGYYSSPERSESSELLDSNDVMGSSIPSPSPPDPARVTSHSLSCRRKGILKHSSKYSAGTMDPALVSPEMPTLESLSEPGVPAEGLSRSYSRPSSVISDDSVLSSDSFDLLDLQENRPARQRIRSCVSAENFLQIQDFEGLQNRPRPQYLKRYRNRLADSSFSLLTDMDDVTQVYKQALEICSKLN
How it was run: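 Radiometric profiling across 288 kinases (261 wild-type, 27 mutant), run as an outsourced service. Inhibition read out as [gamma-33P]ATP incorporation into substrate.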

Dual specificity protein kinase CLK1 (Homo sapiens), sequence (P49759 whole entry, looked up): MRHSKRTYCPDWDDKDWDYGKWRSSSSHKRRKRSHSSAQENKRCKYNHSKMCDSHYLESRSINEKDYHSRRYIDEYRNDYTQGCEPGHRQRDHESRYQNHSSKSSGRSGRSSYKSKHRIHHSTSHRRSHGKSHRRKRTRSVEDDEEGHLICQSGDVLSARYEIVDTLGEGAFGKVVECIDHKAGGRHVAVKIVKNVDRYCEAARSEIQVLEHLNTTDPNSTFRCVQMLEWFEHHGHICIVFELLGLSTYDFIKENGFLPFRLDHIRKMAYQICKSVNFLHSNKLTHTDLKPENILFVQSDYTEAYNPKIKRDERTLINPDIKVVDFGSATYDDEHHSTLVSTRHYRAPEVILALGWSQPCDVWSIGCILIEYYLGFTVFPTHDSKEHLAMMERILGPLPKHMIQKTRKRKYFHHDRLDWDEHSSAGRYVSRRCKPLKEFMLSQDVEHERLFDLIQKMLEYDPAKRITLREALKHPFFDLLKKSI

Activity [1]: 85%
Activity [2]: 91%
Activity [3]: 84%
Structure (SMILES): CCc1ccc(-c2ccc3c(c2)-c2[nH]ncc2S(=O)(=O)N3C)cc1
